Source: ChEMBL document CHEMBL3232870, “Discovery of 3-(4-methanesulfonylphenoxy)-N-[1-(2-methoxy-ethoxymethyl)-1H-pyrazol-3-yl]-5-(3-methylpyridin-2-yl)-benzamide as a novel glucokinase activator (GKA) for the treatment of type 2 diabetes mellitus” (Bioorg Med Chem, 2014)
Values after ≈ are worked out from the molar mass of the structure shown.

How the values were obtained:
[1] = AUC in Sprague-Dawley rat at 3 mg/kg, iv and 10 mg/kg, po; format: ADME, organism-based; conditions: plasma
Summary of the method: (§1)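 Male ICR mice and 7-week-old SD rats received a 3 mg/kg intravenous bolus or a 10 mg/kg oral gavage dose. Plasma was deproteinized with acetonitrile (2 volumes) and compound measured by HPLC. Parameters came from noncompartmental analysis.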

[2] = Cmax in male Sprague-Dawley rat at 250 mg/kg, po measured on day 1; format: ADME, organism-based; parameters: dose 250 mg/kg, route oral; conditions: in vivo
Summary of the method: (§2)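 Sprague–Dawley rats, 5 weeks old at arrival, both sexes. Given the compound by oral gavage once daily for 14 days at 0, 250, 500 or 1000 mg/kg/day, with 0.5% methylcellulose as vehicle. Toxicokinetic parameters were determined on Day 1 and Day 14.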

Mus musculus [3] = assay: Toxicity in fasting C57BL/J6 mouse assessed as glucose lowering effect at 50 mg/kg, po after 30 to 360 mins; format: organism-based; parameters: dose 50 mg/kg, route oral; conditions: in vivo
Summary of the method: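 Eight-week-old male C57BL/6 mice were fasted 6 h with free access to water, then dosed orally with compound or 0.5% methylcellulose vehicle, with no glucose challenge. Blood glucose was followed up to 360 min, n = 6 per group.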

[4] = Clearance in ICR mouse at 3 mg/kg, iv and 10 mg/kg, po; format: ADME, organism-based; conditions: in vivo; summary of the method: as §1
[5] = Cmax in male Sprague-Dawley rat at 250 mg/kg, po measured on day 14; format: ADME, organism-based; parameters: dose 250 mg/kg, route oral; conditions: in vivo; summary of the method: as §2
[6] = Cmax in male Sprague-Dawley rat at 500 mg/kg, po measured on day 1; format: ADME, organism-based; parameters: dose 500 mg/kg, route oral; conditions: in vivo; summary of the method: as §2
Mus musculus [7] = assay: Toxicity in C57BL/J6 db/db mouse assessed as effect on serum lipids at 30 to 100 mg/kg, po; conditions: in vivo
[8] = Clearance in Sprague-Dawley rat at 3 mg/kg, iv and 10 mg/kg, po; format: ADME, organism-based; conditions: in vivo; summary of the method: as §1
[9] = Volume of distribution at steady state in Sprague-Dawley rat at 3 mg/kg, iv and 10 mg/kg, po; format: ADME, organism-based; conditions: in vivo, read-out: Vdss
Summary of the method: (§3)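 Male ICR mice and 7-week-old SD rats received a 3 mg/kg iv bolus or a 10 mg/kg oral gavage dose. Plasma was precipitated with 2 volumes of acetonitrile and analysed by HPLC. Parameters came from noncompartmental analysis.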

[10] = Cmax in Sprague-Dawley rat at 3 mg/kg, iv and 10 mg/kg, po; format: ADME, organism-based; conditions: in vivo; summary of the method: as §1
[11] = AUC in ICR mouse at 3 mg/kg, iv and 10 mg/kg, po; format: ADME, organism-based; conditions: plasma; summary of the method: as §1
[12] = Tmax in female Sprague-Dawley rat at 1000 mg/kg, po measured on day 14; format: ADME, organism-based; parameters: dose 1000 mg/kg, route oral; conditions: in vivo
Summary of the method: (§4)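 Sprague–Dawley rats of both sexes, 5 weeks old at arrival, received daily oral gavage at 0, 250, 500 or 1000 mg/kg/day for 14 days. Vehicle was 0.5% methylcellulose at 10 mL/kg. Toxicokinetics were taken on Day 1 and Day 14. Necropsy was by Day 15. Testis was fixed in modified Davidson's fixative, paraffin-sectioned and H&E-stained, with histopathology on control and high-dose groups only.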

[13] = Metabolic stability in mouse liver microsomes assessed as compound remaining after 1 hr relative to control; format: ADME; conditions: read-out: Stability
Summary of the method: (§5)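 Liver microsomes from mouse, dog or human were incubated with compound for 1 h, and the percentage of compound remaining was determined.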

[14] = Tmax in Sprague-Dawley rat at 3 mg/kg, iv and 10 mg/kg, po; format: ADME, organism-based; conditions: in vivo; summary of the method: as §3
[15] = Aqueous solubility of the compound in phosphate buffer at pH 7.4; format: physicochemical
Cytochrome P450 2D6 = Cytochrome P450 2D6 (Homo sapiens, UniProt P10635); assay: Inhibition of CYP2D6 in human liver microsomes; format: ADME
Chain of Cytochrome P450 2D6 (P10635 whole entry): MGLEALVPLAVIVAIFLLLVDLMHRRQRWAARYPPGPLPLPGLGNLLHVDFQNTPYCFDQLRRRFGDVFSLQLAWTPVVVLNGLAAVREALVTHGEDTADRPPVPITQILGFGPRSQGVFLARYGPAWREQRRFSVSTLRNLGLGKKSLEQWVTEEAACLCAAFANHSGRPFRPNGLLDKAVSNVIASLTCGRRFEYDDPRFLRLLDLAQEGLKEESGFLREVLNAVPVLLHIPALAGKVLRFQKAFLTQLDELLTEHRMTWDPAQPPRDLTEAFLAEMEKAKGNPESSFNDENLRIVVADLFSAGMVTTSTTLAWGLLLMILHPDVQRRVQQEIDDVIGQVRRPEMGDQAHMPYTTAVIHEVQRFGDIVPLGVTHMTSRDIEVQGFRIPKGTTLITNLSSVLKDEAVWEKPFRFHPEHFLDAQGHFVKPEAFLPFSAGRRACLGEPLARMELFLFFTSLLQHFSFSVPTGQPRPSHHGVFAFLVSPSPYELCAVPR
Summary of the method: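 Pooled human liver microsomes at 0.25 mg/mL, each with a CYP-selective substrate and test compound up to 25 µM, preincubated at 37 °C. It is stopped on ice with ice-cold acetonitrile and centrifuged, and the supernatant is analysed by LC–MS/MS.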

[16] = Volume of distribution at steady state in ICR mouse at 3 mg/kg, iv and 10 mg/kg, po; format: ADME, organism-based; conditions: in vivo, read-out: Vdss; summary of the method: as §3
[17] = Metabolic stability in human liver microsomes assessed as compound remaining after 1 hr relative to control; format: ADME; conditions: read-out: Stability; summary of the method: as §5
[18] = Tmax in male Sprague-Dawley rat at 500 mg/kg, po measured on day 14; format: ADME, organism-based; parameters: dose 500 mg/kg, route oral; conditions: in vivo; summary of the method: as §4
[19] = AUC (0 to t) in male Sprague-Dawley rat at 1000 mg/kg, po measured on day 1; format: ADME, organism-based; parameters: dose 1000 mg/kg, route oral; conditions: plasma; summary of the method: as §2
Salmonella typhimurium = assay: Genotoxicity in Salmonella typhimurium TA100 assessed as increase in number of revertants at 1.5 to 5000 ug/plate by Ames test in presence of S9 fraction; format: toxicity, organism-based; conditions: salmonella enterica subsp. enterica serovar typhimurium
Summary of the method: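 Ames reverse mutation test by direct plate incorporation in S. typhimurium TA98 and TA100, with or without Aroclor 1254-induced rat liver S9 mix. Compound in DMSO at 1.5–5000 µg/plate, plated in top agar, incubated 37 °C for about 50 h, then revertant colonies counted. Plates were checked for precipitation and cytotoxicity. A positive was a reproducible, dose-related increase in revertants of more than 2-fold.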

[20] = Tmax in male Sprague-Dawley rat at 250 mg/kg, po measured on day 14; format: ADME, organism-based; parameters: dose 250 mg/kg, route oral; conditions: in vivo; summary of the method: as §4
Cytochrome P450 3A4 = Cytochrome P450 3A4 (Homo sapiens, UniProt P08684); assay: Induction of CYP3A4 in human liver microsomes up to 25 to 50 uM; format: ADME
Chain of Cytochrome P450 3A4 (P08684 whole entry): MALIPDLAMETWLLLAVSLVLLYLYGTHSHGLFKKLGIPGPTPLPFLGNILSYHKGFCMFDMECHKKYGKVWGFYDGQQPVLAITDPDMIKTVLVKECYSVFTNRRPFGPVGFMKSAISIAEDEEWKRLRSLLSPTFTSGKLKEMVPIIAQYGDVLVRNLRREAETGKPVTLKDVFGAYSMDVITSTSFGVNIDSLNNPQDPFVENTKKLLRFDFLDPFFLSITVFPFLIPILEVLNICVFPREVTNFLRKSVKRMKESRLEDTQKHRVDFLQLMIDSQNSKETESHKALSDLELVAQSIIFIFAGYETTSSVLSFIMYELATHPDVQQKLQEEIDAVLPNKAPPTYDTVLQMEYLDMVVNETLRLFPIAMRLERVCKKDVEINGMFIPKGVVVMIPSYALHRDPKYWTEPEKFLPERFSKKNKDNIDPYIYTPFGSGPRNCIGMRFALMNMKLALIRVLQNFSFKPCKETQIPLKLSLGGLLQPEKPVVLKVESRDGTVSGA

MIN6 = assay: Increase in 11 mM glucose-stimulated insulin secretion in mouse MIN6 cells measured for 1 hr by ELISA; format: functional
[21] = Tmax in female Sprague-Dawley rat at 1000 mg/kg, po measured on day 1; format: ADME, organism-based; parameters: dose 1000 mg/kg, route oral; conditions: in vivo; summary of the method: as §4
[22] = AUC (0 to t) in female Sprague-Dawley rat at 1000 mg/kg, po measured on day 14; format: ADME, organism-based; parameters: dose 1000 mg/kg, route oral; conditions: plasma; summary of the method: as §2
Hepatocyte = assay: Induction of 2-Deoxy-D-[3H]-glucose uptake in rat Hepatocytes using 5.5 mM glucose after 4 hrs by liquid scintillation counting; format: functional
Summary of the method: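 Rat primary hepatocytes, isolated by collagenase liver perfusion, viability over 85%. Cells attached 36 h on collagen I in MEM with 10% FBS, then serum-starved 12 h. Incubated 4 h in serum-free MEM with 5.5 mM glucose and 2-deoxy-D-[3H]-glucose, with or without compound. Washed in ice-cold PBS, lysed in 0.1 N NaOH, scintillation counted, expressed as % increase over control.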

[23] = Elimination half life in ICR mouse at 3 mg/kg, iv and 10 mg/kg, po; format: ADME, organism-based; conditions: in vivo, read-out: beta t1/2 (converted); summary of the method: as §1
Mus musculus [24] = assay: Antidiabetic activity in glucose-treated C57BL/J6 db/db mouse assessed as reduction of glucose AUC at 50 mg/kg, po preincubated for 30 mins followed by glucose challenge measured after 30 to 180 mins by oral glucose tolerance test relative to control; format: functional; parameters: scale not given: the % may be the effect or the level left; conditions: in the assay text read “C57BL/J6 mouse” for “C57BL/J6 db/db mouse”
Summary of the method: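 Oral glucose tolerance test. Mice: eight-week-old male C57BL/6 or ten-week-old male C57BLKS/J db/db, fasted overnight with water. Compound or 0.5% methylcellulose vehicle given orally, then an oral 2 g/kg glucose challenge 30 min later. Tail-tip blood glucose was read just before and at 30, 60, 90, 120 and 180 min. AUC was calculated from the time–glucose curve; n = 6.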

## COCCOCn1ccc(NC(=O)c2cc(Oc3ccc(S(C)(=O)=O)cc3)cc(-c3ncccc3C)c2)n1
[1]
  AUC: 3800 ng·h/mL
[2]
  Cmax: 3060 ng/mL
Mus musculus [3]
  Activity: Toxic
[4]
  clearance: 3.33 mL/min/kg
[5]
  Cmax: 1820 ng/mL
[6]
  Cmax: 4100 ng/mL
Mus musculus [7]
  Activity: Non-toxic
[8]
  clearance: 9.83 mL/min/kg
[9]
  Vd: 0.21 L/kg
[10]
  Cmax: 3700 ng/mL
[11]
  AUC: 11900 ng·h/mL
[12]
  Tmax: 2.7 h
[13]
  remaining at 1 h: > 60%
[14]
  Tmax: 0.42 h
[15]
  solubility: 122 µM (≈ 65.5 µg/mL)
Cytochrome P450 2D6
  inhibition (INH): Not Active
[16]
  Vd: 0.18 L/kg
[17]
  remaining at 1 h: > 60%
[18]
  Tmax: 3 h
[19]
  AUC(0-t): 35400 ng·h/mL
Salmonella typhimurium
  Activity: Non-toxic
[20]
  Tmax: 3 h
Cytochrome P450 3A4
  Activity: Not Active
MIN6
  fold change (FC): 9
[21]
  Tmax: 2.7 h
[22]
  AUC(0-t): 24000 ng·h/mL
Hepatocyte
  fold change (FC): 2.23
[23]
  half-life: 1.4 h
Mus musculus [24]
  Activity: 32.3%
